Assay results from ChEMBL document CHEMBL1141424, “Antitubercular dihydroagarofuranoid sesquiterpenes from the roots of Microtropis fokienensis” (2007).
In brackets after ≈: the same amount, converted by molar mass.

test system: Mycobacterium tuberculosis; assay: Antitubercular activity against Mycobacterium tuberculosis 90-221387; assay type: functional
How it was run: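 Agar proportion method on Middlebrook 7H10 with OADC, clinical susceptible isolate 90-221387. Compound serially diluted into agar at 50-56 °C, final 100 to 0.8 µg/mL, in quadrant plates. Inoculum in 7H9 broth adjusted to McFarland no. 1, then 10-2 dilution, spotted on each quadrant. Incubated 35 °C, 10% CO2, 2 weeks. MIC read; ethambutol positive control; means of 3 or 4 replicates.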

SMILES | MIC [µM]
CC(=O)O[C@H]1CC[C@@H](C)[C@]23OC(C)(C)[C@H](C[C@H](OC(=O)c4ccccc4)[C@]12COC(=O)c1ccccc1)[C@H]3OC(=O)c1ccccc1 | 78.1 (≈ 50 µg/mL)
CC(=O)O[C@H]1C[C@@H](C)[C@]23OC(C)(C)[C@H](C[C@H](OC(=O)c4ccccc4)[C@]2(COC(=O)c2ccccc2)[C@H]1OC(C)=O)[C@H]3OC(=O)c1ccccc1 | 96 (≈ 67.1 µg/mL)
CC(=O)O[C@H]1CC[C@@H](C)[C@@]23C[C@@H](C[C@H](OC(=O)c4ccccc4)[C@]12C)C(C)(C)O3 | 26 (≈ 10.4 µg/mL)
CC(=O)O[C@H]1[C@@H](O)C[C@@H](C)[C@]23OC(C)(C)[C@H](C[C@H](OC(=O)c4ccccc4)[C@]12COC(=O)c1ccccc1)[C@H]3OC(=O)c1ccccc1 | 19.5 (≈ 12.8 µg/mL)
CC(=O)O[C@H]1C[C@@H](C)[C@]23OC(C)(C)[C@H](C[C@H](OC(=O)c4ccccc4)[C@]2(COC(=O)c2ccccc2)[C@H]1O)[C@H]3OC(=O)c1ccccc1 | 15.8 (≈ 10.4 µg/mL)
O=Cc1ccc(O)cc1 [4-HYDROXYBENZALDEHYDE] | > 400
CC[C@H](CC[C@@H](C)[C@H]1CC[C@H]2[C@@H]3CC=C4CC(=O)CC[C@]4(C)[C@H]3CC[C@]12C)C(C)C [BETA-SITOSTENONE] | > 400
CC[C@H](CC[C@@H](C)[C@H]1CC[C@H]2[C@@H]3CC=C4C[C@@H](O)CC[C@]4(C)[C@H]3CC[C@]12C)C(C)C [BETA-SITOSTEROL] | > 400
CC[C@@H](CO)NCCN[C@@H](CC)CO [ETHAMBUTOL] | 30.6 (≈ 6.25 µg/mL)
O=Cc1cc(Cc2ccc(O)cc2)ccc1O [FORKIENIN] | 276 (≈ 63 µg/mL)
CC(=O)O[C@H]1C[C@@H](C)[C@]23OC(C)(C)[C@H](C[C@H](OC(=O)c4ccccc4)[C@]2(COC(=O)c2ccccc2)[C@H]1OC(C)=O)[C@H]3OC(C)=O [MUTANGIN] | 51.8 (≈ 33 µg/mL)
CC(=O)O[C@H]1[C@@H](OC(=O)c2ccccc2)C[C@@H](C)[C@]23OC(C)(C)[C@H](C[C@H](OC(=O)c4ccccc4)[C@]12C)[C@H]3OC(=O)c1ccccc1 [ORBICULIN G] | 14.6 (≈ 9.35 µg/mL)
O=C(O)c1ccc(O)cc1 [PARABEN] | 362 (≈ 50 µg/mL)
COc1cc(C(=O)O)cc(OC)c1O [SYRINGIC ACID] | 318 (≈ 63 µg/mL)
COc1cc(C(=O)O)ccc1O [VANILLIC ACID] | 375 (≈ 63.1 µg/mL)
